ChEMBL document CHEMBL1157142, “Alkyl deoxy-arabino-hexopyranosides: synthesis, surface properties, and biological activities” (Bioorg Med Chem, 2008)
Converted amounts (≈) assume the structure as drawn. The source made the active and inactive calls. The rule behind the calls is not given here.

Key:
[1] = system: Bacillus cereus; experiment: Antimicrobial activity against Bacillus cereus ATCC 11778 assessed as diameter of the inhibition zone after 24 hrs by paper disk agar diffusion method; assay type: functional
How it was run: (§1)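 Overnight cultures were spread on agar: tryptone soy agar for Listeria, azide dextrose agar for Enterococcus, and nutrient agar for the other bacteria. 6.4 mm paper disks each received 300 µg of substance in 15 µL DMSO. Plates were incubated at 37 °C for 24 h and the inhibition-zone diameter measured. Chloramphenicol served as control. At least three replicates were run.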

[2] = system: Aspergillus niger; experiment: Antimicrobial activity against Aspergillus niger ATCC 16404 assessed as diameter of the inhibition zone after 48 hrs by paper disk agar diffusion method; assay type: functional
How it was run: (§2)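 Fungal disk diffusion: overnight cultures were spread on potato dextrose agar. 6.4 mm paper disks each carried 300 µg of substance in 15 µL DMSO. Plates were incubated at 25 °C for 48 h and the inhibition-zone diameter read. Actidione was the control for A. niger and chloramphenicol for C. albicans. At least three replicates were run.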

[3] = system: Listeria monocytogenes; experiment: Antimicrobial activity against Listeria monocytogenes ATCC 7644 assessed as diameter of the inhibition zone after 24 hrs by paper disk agar diffusion method; assay type: functional; how it was run: as §1
[4] = system: Listeria monocytogenes; experiment: Antimicrobial activity against Listeria monocytogenes ATCC 7644 after 16 to 20 hrs by broth dilution method; assay type: functional; settings: for MIC: Listeria monocytogenes, ATCC 7644
How it was run: (§3)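 Dilution method used overnight cultures and serial compound dilutions from 500 down to 1.95 µg/mL, with chloramphenicol from 50 to 0.195 µg/mL. Incubation was at 35 °C for 16–20 h, and MIC and MLC were determined. At least three replicates were run. Only compounds giving disk inhibition diameters of 11 mm or more were tested.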

[5] = system: Staphylococcus aureus; experiment: Antimicrobial activity against Staphylococcus aureus ATCC 25923 after 16 to 20 hrs by broth dilution method; assay type: functional; settings: for MIC: Staphylococcus aureus, ATCC 25923; how it was run: as §3
[6] = system: Salmonella enteritidis; experiment: Antimicrobial activity against Salmonella enteritidis ATCC 13076 assessed as diameter of the inhibition zone after 24 hrs by paper disk agar diffusion method; assay type: functional, Salmonella enterica subsp. enterica serovar Enteritidis; how it was run: as §1
[7] = system: Pyricularia oryzae; experiment: Antimicrobial activity against Pyricularia oryzae DSMZ 62938 assessed as diameter of the inhibition zone after 48 hrs by paper disk agar diffusion method; assay type: functional
How it was run: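 Overnight culture spread on potato dextrose agar; 6.4 mm paper disks loaded with compound dissolved in DMSO. […] served as the reference control. Plates incubated at 25 °C for 48 h, then the diameter of the inhibition zone was measured in mm. At least three replicates.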

[8] = system: Bacillus subtilis; experiment: Antimicrobial activity against Bacillus subtilis ATCC 6633 after 16 to 20 hrs by broth dilution method; assay type: functional; settings: for MIC: Bacillus subtilis, ATCC 6633; how it was run: as §3
[9] = system: Pseudomonas aeruginosa; experiment: Antimicrobial activity against Pseudomonas aeruginosa ATCC 27853 assessed as diameter of the inhibition zone after 24 hrs by paper disk agar diffusion method; assay type: functional; how it was run: as §1
[10] = system: Enterococcus faecalis; experiment: Antimicrobial activity against Enterococcus faecalis ATCC 29212 assessed as diameter of the inhibition zone after 24 hrs by paper disk agar diffusion method; assay type: functional; how it was run: as §1
[11] = system: Staphylococcus aureus; experiment: Antimicrobial activity against Staphylococcus aureus ATCC 25923 assessed as diameter of the inhibition zone after 24 hrs by paper disk agar diffusion method; assay type: functional; how it was run: as §1
[12] = system: Escherichia coli; experiment: Antimicrobial activity against Escherichia coli ATCC 8739 assessed as diameter of the inhibition zone after 24 hrs by paper disk agar diffusion method; assay type: functional; how it was run: as §1
[13] = system: Candida albicans; experiment: Antimicrobial activity against Candida albicans ATCC 10231 assessed as diameter of the inhibition zone after 48 hrs by paper disk agar diffusion method; assay type: functional; how it was run: as §2
[14] = system: Bacillus subtilis; experiment: Antimicrobial activity against Bacillus subtilis ATCC 6633 assessed as diameter of the inhibition zone after 24 hrs by paper disk agar diffusion method; assay type: functional; how it was run: as §1
[15] = system: Bacillus cereus; experiment: Antimicrobial activity against Bacillus cereus ATCC 11778 after 16 to 20 hrs by broth dilution method; assay type: functional; settings: for MIC: Bacillus cereus, ATCC 11778; how it was run: as §3
[16] = system: Enterococcus faecalis; experiment: Antimicrobial activity against Enterococcus faecalis ATCC 29212 after 16 to 20 hrs by broth dilution method; assay type: functional; settings: for MIC: Enterococcus faecalis, ATCC 29212; how it was run: as §3
[17] = Cytotoxicity against human peripheral blood lymphocytes assessed as mitotic index at 100 ug/mL; settings: pbl
How it was run: (§4)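 Heparinized whole blood from healthy donors was cultured in Ham's F-10 with 15% fetal calf serum, phytohemagglutinin, L-glutamine, streptomycin and penicillin. Compounds at 10 or 100 µg/mL were added after 24 h and culture continued to 48 h. Colcemid (0.5 µg/mL final) was present for the last 3 h. Mitotic index was scored on metaphase spreads at 500×. 2% H2O2 was the positive control.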

[18] = Cytotoxicity against human peripheral blood lymphocytes assessed as mitotic index at 10 ug/mL; settings: pbl; how it was run: as §4
[19] = system: Bacillus cereus; experiment: Antimicrobial activity against Bacillus cereus ATCC 11778 after 1 year; assay type: functional, organism-based

Compound	inhibition zone (IZ) [1] [mm]	inhibition zone (IZ) [2] [mm]	inhibition zone (IZ) [3] [mm]	MIC [4] [µg/mL]	MIC [5] [µg/mL]	inhibition zone (IZ) [6] [mm]	inhibition zone (IZ) [7] [mm]	MIC [8] [µg/mL]	inhibition zone (IZ) [9] [mm]	inhibition zone (IZ) [10] [mm]	inhibition zone (IZ) [11] [mm]	inhibition zone (IZ) [12] [mm]	inhibition zone (IZ) [13] [mm]	inhibition zone (IZ) [14] [mm]	MIC [15] [µg/mL]	MLC [4] [µg/mL]	MLC [16] [µg/mL]	MIC [16] [µg/mL]	MLC [8] [µg/mL]	MLC [15] [µg/mL]	also measured
CCCCCCCCO[C@@H]1C[C@H](O)[C@@H](O)[C@H](C)O1	12	<6.4	10	> 500	> 500	<6.4	<6.4	> 500	9	9	12	9	11	10	> 500	–	–	–	–	–	–
O=C(N[C@H](CO)[C@H](O)c1ccc([N+](=O)[O-])cc1)C(Cl)Cl [CHLORAMPHENICOL]	–	–	–	6.3 (≈ 19.5 µM)	6.3 (≈ 19.5 µM)	–	–	3.1 (≈ 9.59 µM)	–	–	–	–	–	–	6.3 (≈ 19.5 µM)	>50	>50	6.3 (≈ 19.5 µM)	>50	12.5 (≈ 38.7 µM)	MLC [5]: >50 µg/mL
CCCCCCCCCCCCO[C@@H]1C[C@@H](O)[C@H](O)[C@@H](CO)O1	<6.4	<6.4	10	–	–	<6.4	<6.4	–	<6.4	<6.4	<6.4	<6.4	9	9	–	–	–	–	–	–	Activity [17]: 7.75; Activity [18]: 13.5
CCCCCCCCCCCCO[C@@H]1C[C@H](O)[C@@H](O)[C@H](C)O1	<6.4	<6.4	<6.4	–	–	<6.4	<6.4	–	<6.4	<6.4	<6.4	<6.4	<6.4	<6.4	–	–	–	–	–	–	–
CCCCCCCCO[C@H]1C[C@@H](O)[C@H](O)[C@@H](CO)O1	11	<6.4	<6.4	–	–	<6.4	<6.4	> 500	<6.4	14	<6.4	<6.4	<6.4	12	> 500	–	>500	31.3 (≈ 113 µM)	–	–	–
CCCCCCCCO[C@H]1C[C@H](O)[C@@H](O)[C@H](C)O1	12	<6.4	10	–	500 (≈ 1920 µM)	<6.4	13	250 (≈ 960 µM)	8	10	11	8	10	12	250 (≈ 960 µM)	–	–	–	>500	500 (≈ 1920 µM)	MLC [5]: 500 µg/mL (≈ 1920 µM)
CCCCCCCCCCCCO[C@H]1C[C@@H](O)[C@H](O)[C@@H](CO)O1	10	<6.4	<6.4	250 (≈ 752 µM)	> 500	<6.4	<6.4	> 500	<6.4	17	<6.4	<6.4	10	10	> 500	>500	>500	31.3 (≈ 94.1 µM)	–	–	Activity [17]: 6.75; Activity [18]: 13.5
CCCCCCCCCCCCO[C@H]1C[C@H](O)[C@@H](O)[C@H](C)O1	27	<6.4	12	31.3 (≈ 98.9 µM)	–	<6.4	<6.4	7.8 (≈ 24.6 µM)	<6.4	13	9	<6.4	<6.4	25	7.8 (≈ 24.6 µM)	62.5 (≈ 197 µM)	>250	15.6 (≈ 49.3 µM)	15.6 (≈ 49.3 µM)	7.8 (≈ 24.6 µM)	Activity [19]: Active
CCCCCCCCO[C@@H]1C[C@@H](O)[C@H](O)[C@@H](CO)O1	<6.4	<6.4	<6.4	–	–	<6.4	<6.4	–	<6.4	<6.4	<6.4	<6.4	<6.4	<6.4	–	–	–	–	–	–	Activity [17]: 3; Activity [18]: 10.75
